# proCasp7 act = procaspase-7 activators, primary screen, counter-screen for procaspase-3 activator project, biochemical, absorbance, HTS, human; recombinant procaspase-7, Ac-DEVD-pNA absorbance 405 nm; D23A/D198A/D206A triple mutant, cannot self-cleave; scale: DMSO 0, 5 µM enzyme 100; actives 0.093% (n = 330,000); Caspase-7 (Homo sapiens), P55210; activation, % at 8.5 µM; AID 463210, 2010;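 active = percent activation above the screen-wide mean plus 3 SD, cut at about 25% in these data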
# Target sequence (P55210 whole entry D23A/D198A/D206A): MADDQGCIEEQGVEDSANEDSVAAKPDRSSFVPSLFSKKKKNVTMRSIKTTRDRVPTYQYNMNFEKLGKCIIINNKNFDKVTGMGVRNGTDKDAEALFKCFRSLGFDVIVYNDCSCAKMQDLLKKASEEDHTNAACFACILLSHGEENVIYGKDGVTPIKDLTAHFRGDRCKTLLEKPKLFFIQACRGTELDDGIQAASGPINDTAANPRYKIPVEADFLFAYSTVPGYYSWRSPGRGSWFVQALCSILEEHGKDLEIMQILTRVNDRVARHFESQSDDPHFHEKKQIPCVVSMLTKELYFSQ
#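 Assay system – Uncleavable procaspase-7 mutant enzyme · Quantity – 2 µM procaspase-7 mutant as dispensed · Times – 1 h preincubation, 2 h reaction · Dosing – single nominal 8.5 µM compound dose, 0.8% DMSO final · Buffer or medium – Zinc-free 50 mM HEPES buffer, pH 7.4, with NaCl and Triton X-100 · Detection – Epi-absorbance of released pNA at 405 nm, two timepoints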
# MsrA inh = bovine MsrA enzyme inhibitors, primary screen, biochemical, absorbance, HTS. Methionine sulfoxide reductase A (Bos taurus). purified bovine MsrA, absorbance read-out. inhibition, % at 15.5 µM. actives 0.75% (n = 360,000). AID 651718, 2012;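 note: 0% = vehicle wells with enzyme and 100% = reference inhibitor wells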
# Tb MetRS inh = T. brucei MetRS inhibitors, primary screen, biochemical, luminescence | methionyl-tRNA synthetase (Trypanosoma brucei brucei) | purified T. brucei MetRS, ATP depletion, Kinase-Glo luminescence | inhibition, % at 11.9 µM | actives 0.4% (n = 360,000);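 active = inhibition above a per-plate cutoff of the control wells' mean inhibition plus 3 SD, cut at about 5.5% in these data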;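 note: 0% = DMSO wells median and 100% = median of wells with control inhibitor compound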
#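 technique = Kinase-Glo luminescence, ATP depletion format | system = purified MetRS (methionyl-tRNA synthetase) enzyme from Trypanosoma brucei | timing = 15 min preincubation, 2 h reaction, all 25 °C | evaluation = percent inhibition versus plate control medians | dosing = single dose, 11.9 µM final nominal, 0.9% final DMSO | also added = substrates ATP, L-methionine and bulk Escherichia coli tRNA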
# proCasp3 act = activators of human procaspase-3 D3A mutant, primary screen, biochemical, absorbance, PC-3 D3A mutant, single concentration; Caspase-3 (Homo sapiens), P42574; recombinant procaspase-3 D3A, Ac-DEVD-pNA absorbance 405 nm; activation, % at 8.5 µM; actives 0.11% (n = 330,000); AID 463141, 2010;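 active = activation above the mean of all tested compounds plus 3 SD, cut at about 21% in these data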;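 note: 0% = DMSO alone and 100% = DMSO wells spiked with extra 5 µM PC-3 D3A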
# Target sequence (P42574 whole entry D9A/D28A/D175A): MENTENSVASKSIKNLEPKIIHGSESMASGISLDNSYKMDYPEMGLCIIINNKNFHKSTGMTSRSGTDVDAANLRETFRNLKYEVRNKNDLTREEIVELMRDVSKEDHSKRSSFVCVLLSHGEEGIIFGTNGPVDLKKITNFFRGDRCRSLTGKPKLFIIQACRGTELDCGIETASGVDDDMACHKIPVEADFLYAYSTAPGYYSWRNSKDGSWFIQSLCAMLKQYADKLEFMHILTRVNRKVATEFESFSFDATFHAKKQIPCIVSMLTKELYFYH
#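 Assay system – Procaspase-3 D3A mutant, all three cleavage aspartates alanine · Controls – DMSO-only low control, 5 µM PC-3 D3A high control · Schedule – 1 h compound preincubation, 2 h substrate hydrolysis at 25 °C · Signal – 405 nm absorbance of p-nitroaniline, reads at 0 and 120 min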
# bovine MsrA act = bovine MsrA enzyme activators, primary screen, biochemical, absorbance, HTS | actives 0.3% (n = 360,000) | Methionine sulfoxide reductase A (Bos taurus) | activation, % at 10.6 µM | purified bovine MsrA, absorbance read-out; in the data active = activation above about 7.5%;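 note: 0% = vehicle and 100% = reference activator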
# MsrA inh confirm = bovine MsrA inhibitors, retest, confirmation, biochemical, absorbance, HTS. shares compounds with MsrA inh. purified bovine MsrA, absorbance read-out. inhibition, % at 15.5 µM. actives 41% (n = 2,300). AID 651822, 2012;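 note: coupled to thioredoxin reductase with NADPH and selenocystamine and DMSO as substrate; 0% = vehicle only and 100% = full effect of reference inhibitor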
# Numbers without * were called inactive; nt = no result shown. This is a sample that favours compounds with a hit; in the whole collection about 1.5% have one here. Cut-off read from the data, not from the text of the source, unless noted: active = inhibition above about 4.5%; inactive = the rest.
SMILES,proCasp7 act,MsrA inh,Tb MetRS inh,proCasp3 act,bovine MsrA act,MsrA inh confirm
COc1ccc(/C=C/C(=O)NC(=S)Nc2ccc(S(=O)(=O)Nc3ccc(OC)nn3)cc2)cc1,2,4,0,-10,-6,nt
O=C(N/N=C/c1c[nH]c2ccccc12)c1[nH]c2ccc(Br)cc2c1-c1ccccc1,nt,5.1*,0,nt,-8,4
O=C(O)c1ccc(NC2=C(n3nnc4ccccc43)C(=O)c3ccccc3C2=O)cc1,-1,58*,0,2,-1,53*
CN1CCCCC(NC(=O)CCl)C1=O (centres undefined),nt,0,nt,nt,nt,nt
C(=N\n1cnnc1)/c1cn(-c2cccs2)nc1-c1ccccc1,15,4.8*,0,15,-3,3
O=C(C(=O)N1CCN(c2ccc(F)cc2)CC1)c1c[nH]c2ccccc12,-9,1,0,2,-2,nt
CCCCn1cnc2c(Sc3c([N+](=O)[O-])ncn3C)nc(N)nc21,nt,5.2*,0,nt,-2,4
COc1ccccc1/C=C/C=N/NC(=O)Cc1cccn1C,-24,5.8*,0,-2,-2,4.9*
COC(=O)[C@]12C[C@H](CC(=O)N3CCCCC3)C(=O)N(Cc3ccccc3)C1=C[C@H](C1CCCC1)O[C@@H]2C,nt,1,nt,nt,nt,nt
CC(C)(C)OC(=O)N/N=C\C=C\c1ccc2c(c1)OCO2,1,5.1*,0,3,-4,4
COc1cccc(/C(C)=N/Nc2ccc(S(=O)(=O)N3CCCCC3)cn2)c1,2,4.8*,0,-2,-7,3
O=C(/C=C/c1ccco1)NCC(=O)N/N=C/c1ccccc1[N+](=O)[O-],6,1,0,-1,-10,nt
Cc1sc(-c2ccccn2)nc1OC(=O)c1ccc(F)cc1F,-15,1,0,-9,-3,nt
O=[N+]([O-])c1ccc(N2CCCCCC2)c([N+](=O)[O-])c1,-8,1,-1,-4,-6,nt
COC(=O)C1=C(C)N(Cc2cccc(C(F)(F)F)c2)C(=NCc2ccc3c(c2)OCO3)NC1c1ccc(F)cc1 (centres undefined),nt,-1,nt,nt,nt,nt
CCOc1cc(/C=N\n2nnnc2N)ccc1O,10,4,1,7,-2,nt
COc1cccc(-c2c(C(=O)N/N=C/c3ccco3)nnn2-c2nonc2N)c1,7,4.9*,0,3,-6,1
CC(Oc1ccccc1F)C(=O)NNC(=O)c1ccc(-n2cncn2)c([N+](=O)[O-])c1 (centres undefined),nt,0,5,nt,1,nt
Cc1ccn2c(C(=O)N/N=C\c3ccc4c(c3)OCO4)c(C)nc2c1,-10,7.3*,-2,3,-10,5.5*
CS(=O)(=O)Nc1ccc(C2=NN(C(=O)c3ccccc3)C(c3cccs3)C2)cc1 (centres undefined),1,4.8*,-1,-1,-11,1
NC(=O)c1ncn([C@@H]2O[C@H](C(=O)Nc3ccc(Oc4ccccc4)nc3)[C@@H](O)[C@H]2O)n1,nt,1,nt,nt,nt,nt
Cc1ccccc1N=C/C=C1\N(C)c2ccccc2C1(C)C,1,2,-2,0,-8,nt
O=C(COc1ccc2oc(-c3ccco3)cc(=O)c2c1)N1CCCCC1,9,4.7*,0,7,-6,3
O=[N+]([O-])c1nccn1CC(O)CCN1CCOCC1 (centres undefined),nt,2,nt,nt,nt,nt
O=C(N/N=C/c1ccc2ncccc2c1)c1ccco1,-14,5.2*,-2,6,-10,3
SMILES,proCasp7 act,MsrA inh,Tb MetRS inh,proCasp3 act,bovine MsrA act,MsrA inh confirm
CC(c1ccc(Cl)cc1)N(CCN(C)C)c1ccccn1 (centres undefined),nt,0,nt,nt,nt,nt
O=C1N/C(=N/O)S/C1=C\c1ccccc1-n1cccn1,5,4.7*,0,-1,-5,3
Cc1cccc(C(=O)Nc2ccc(C(=O)N/N=C/c3ccc(C)o3)cc2)c1,11,6.4*,-1,-6,-12,4
O=C(O)CC1S/C(=N\N=C2CCCCCCC2)N(c2ccccc2)C1=O (centres undefined),5,1,0,-4,-7,nt
COc1ccc(C2O[C@@H](C)[C@@H]3C(=O)N4CCc5c([nH]c6ccccc56)[C@@H]4C[C@@H]3N2C)cc1 (some centres undefined),nt,-1,nt,nt,nt,nt
Clc1cc(Br)ccc1OCCn1ccnc1,-1,0,0,3,-3,nt
COc1cccc(C(=O)NCC2CCN(C(=O)C(=O)c3cc4ccccc4o3)CC2)c1,nt,2,nt,nt,nt,nt
COc1cc(/C=C/C(=O)NC(=O)c2ccccc2O)ccc1O,11,5.6*,2,-6,-4,4
Cc1ccc(Cc2c(-c3cccc(Br)c3)nc3c4ccccc4ccn23)cc1,nt,0,nt,nt,nt,nt
C[C@H](O)[C@@H]1CN2CCc3c([nH]c4c(-c5ccccc5)cccc34)[C@@H]2C[C@@H]1N(C)C(=S)NCCc1ccccc1,nt,-1,nt,nt,nt,nt
O=C(N/N=C/C(Cl)=C/c1ccc([N+](=O)[O-])cc1)C(=O)Nc1cccc(C(=O)O)c1,-10,9.2*,0,-5,-5,5.3*
C[C@H]1c2cccc(O)c2C(O)=C2C(=O)C3(O)C(O)=C(C(N)=O)C(=O)[C@@H](N(C)C)[C@@H]3[C@@H](O)[C@@H]21 (some centres undefined),-3,4.9*,-1,-6,-4,3
Nc1ccn([C@@H]2O[C@H](C(=O)N[C@H](Cc3ccccc3)C(=O)N3CCN(CC(=O)N4CCCC4)CC3)[C@@H](O)[C@H]2O)c(=O)n1,nt,2,nt,nt,nt,nt
Cn1cc(/C=C(\NC(=O)c2ccccc2Cl)C(=O)NCCN2CCOCC2)c2ccccc21,-2,4.8*,0,-5,-12,4
COc1ccc(C2CC(=O)C(c3ccc(F)cc3)=CN2Cc2ccccc2)cc1 (centres undefined),nt,0,nt,nt,nt,nt
O=C(N/N=C/C=C/c1ccccc1)c1cccnc1,-4,5.3*,0,4,-3,4.9*
CC1(C)CC(=O)C(C=Nc2ccc3[nH]ncc3c2)=C(O)C1,-6,5.6*,0,-1,-10,4.8*
Cc1ccc[n+](-c2[nH]c(=O)sc2/C=N/N=C(\[O-])c2cccnc2)c1,-8,4,0,-4,3,nt
COc1ccccc1C1=CC(=O)C[C@H](c2ccc3c(c2)OCO3)C1,-3,6.3*,0,-1,-1,1
O=C(N[C@H](C(=O)N1CCC[C@H]1C(=O)NCc1ccccc1)c1ccccc1)c1ccc(Cl)cc1Cl,nt,0,nt,nt,nt,nt

# Screening data deposited in PubChem BioAssay by The Scripps Research Institute Molecular Screening Center.
